Screens deposited in PubChem BioAssay by several laboratories.
Arrestin-AP2 inh: inhibitors of human beta-arrestin and AP2 interaction | FITC-arrestin peptide / GST-AP2 beads, flow cytometry; AP2 beta2 appendage carries R879A mutation | inhibition, % at 10 µM | 340,000 tested, 0.31% active | AID 504490;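 active means inhibition above a set limit, near 3 SD of compounds lacking own fluorescence, cut at about 54% in these data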
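Test system: GST-tagged AP2 beta2-adaptin appendage (R879A) on 4 µm glutathione beads; also added: fluorescein-tagged arrestin peptide at 50 nM final; timing: 12 min plus 1 h, RT; signal: flow cytometry, FL1 (488/535 nm); read-out: percent drop in bead-associated FITC signal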
Granule exo inh: lytic granule exocytosis inhibition. TALL-104 LAMP-1 surface exposure, flow cytometry; cells stimulated with thapsigargin and PMA. inhibition, % at 10 µM. 360,000 tested, 0.66% active. AID 651702;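 active means inhibition above about 55%, limit read from the data; inconclusive means no clear call, values can overlap the other calls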
ATG4B inhibitor: inhibitors of human ATG4B cysteine protease | Q9Y4P1 | ATG4B cleavage of LC3-PLA2, NBD-HPC fluorescence, 1 h | inhibition, % at 8.33 µM | 340,000 tested, 0.51% active | AID 504462; in the data active means inhibition above about 40%
NRP1-CendR mod: modulators of CendR peptide binding to human neuropilin-1; O14786; FAM-RPARPAR peptide binding to NRP-1, fluorescence polarization; inhibition, % at 25 µM; 360,000 tested, 0.85% active;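 active means inhibition or corrected inhibition above about 18%, plus a signal ratio from 0.5 to 1.5, limit read from the data, passing the limit was not always enough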
Myeloid diff MLP: myeloid differentiation induction. 360,000 tested, 1% active. ER-HoxA9 myeloid progenitors, lysozyme-GFP differentiation, flow cytometry. AID 624256. calls only at 10 µM;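 active means normalized GFP-positive differentiation at or above the plate's own cutoff, the solvent-only control mean plus 3 SD; inconclusive means no clear call, values can overlap the other calls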;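 further: cells exposed to compound for four days before flow analysis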
ABCB6 inh 2: inhibitors of human ABC transporter ABCB6; 360,000 tested, 0.19% active; Q9NP58; fluorescence ratio to DMSO, % at 10 µM; AID 602162; K562-ABCB6 porphyrin accumulation, flow cytometry, 1 h; hits give low values;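 active means fluorescence ratio to DMSO below 75%, the collection mean minus 3 SD; inconclusive means too few cells collected in the well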;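 further: signal is porphyrin accumulated inside mitochondria; lower ratio means ABCB6 inhibition with less porphyrin fluorescence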
Target sequence (Q9NP58 whole entry, looked up): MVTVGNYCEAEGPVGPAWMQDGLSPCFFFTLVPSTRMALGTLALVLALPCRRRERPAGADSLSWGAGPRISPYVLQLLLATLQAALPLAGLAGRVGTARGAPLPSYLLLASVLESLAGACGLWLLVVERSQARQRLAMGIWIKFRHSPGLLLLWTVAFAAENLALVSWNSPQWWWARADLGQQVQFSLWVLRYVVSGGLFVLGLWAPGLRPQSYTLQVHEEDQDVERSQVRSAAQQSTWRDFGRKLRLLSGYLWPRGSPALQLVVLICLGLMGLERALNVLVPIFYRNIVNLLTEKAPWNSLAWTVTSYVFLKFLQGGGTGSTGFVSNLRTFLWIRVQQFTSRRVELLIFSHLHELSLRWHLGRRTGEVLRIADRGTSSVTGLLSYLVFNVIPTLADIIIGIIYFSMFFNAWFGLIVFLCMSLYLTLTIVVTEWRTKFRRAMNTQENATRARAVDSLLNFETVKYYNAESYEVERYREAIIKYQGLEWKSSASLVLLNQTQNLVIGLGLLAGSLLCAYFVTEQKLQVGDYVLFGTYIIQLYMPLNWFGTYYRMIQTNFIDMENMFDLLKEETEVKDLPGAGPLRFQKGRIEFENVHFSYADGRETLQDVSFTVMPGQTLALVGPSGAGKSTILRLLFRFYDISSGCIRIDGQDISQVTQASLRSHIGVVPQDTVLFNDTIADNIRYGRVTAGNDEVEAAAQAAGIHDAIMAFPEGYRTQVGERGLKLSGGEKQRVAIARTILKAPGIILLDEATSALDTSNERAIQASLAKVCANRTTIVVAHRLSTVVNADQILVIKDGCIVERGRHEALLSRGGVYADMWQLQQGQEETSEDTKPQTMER
A number is an active result. Rows were chosen to be rich in hits. Some 3.3% of all compounds tested hit in one or more screens of this group.

What do the screens show for `CCC(CC)C(=O)N1N=C(c2ccc(NS(C)(=O)=O)cc2)CC1c1ccc(C)cc1` (stereo unspecified)?
Arrestin-AP2 inh: inactive; Granule exo inh: inactive; ATG4B inhibitor: inactive; NRP1-CendR mod: inactive; Myeloid diff MLP: inactive; ABCB6 inh 2: inactive

How did CC(Oc1ccccc1)C(=O)NNC(=O)c1cccs1 (stereo unspecified) do in these assays?
Arrestin-AP2 inh: inactive; Granule exo inh: inactive; ATG4B inhibitor: inactive; NRP1-CendR mod: inactive; Myeloid diff MLP: active

How did COC(=O)c1cc2c(cc1NC(=O)CSCCc1ccccn1)OCO2 do in these assays?
Arrestin-AP2 inh: inactive; Granule exo inh: inactive; ATG4B inhibitor: inactive; NRP1-CendR mod: inactive; Myeloid diff MLP: active; ABCB6 inh 2: inactive

Results for CCOc1ccc(C(=O)OCC(=O)Nc2ccc3c(c2)OCCO3)cc1OC ?
Arrestin-AP2 inh: inactive; Granule exo inh: inactive; ATG4B inhibitor: inactive; NRP1-CendR mod: 25; Myeloid diff MLP: inactive; ABCB6 inh 2: inactive

How did COc1ccc(S(=O)(=O)N(C)C[C@@H]2OCCCC[C@@H](C)Oc3ccc(NS(=O)(=O)c4cccs4)cc3C(=O)N([C@H](C)CO)C[C@@H]2C)cc1 do in these assays?
Granule exo inh: inactive; NRP1-CendR mod: inactive; Myeloid diff MLP: inactive; ABCB6 inh 2: inactive

What do the screens show for `Cc1oc(-c2ccc(Cl)cc2)nc1CN1CCCC(C(=O)NCc2ccco2)C1` (stereo unspecified)?
Arrestin-AP2 inh: inactive; Granule exo inh: inactive; ATG4B inhibitor: inactive; NRP1-CendR mod: inactive; Myeloid diff MLP: active; ABCB6 inh 2: inactive

How did c1cncc(-c2nc(-c3cccs3)cs2)c1 do in these assays?
Arrestin-AP2 inh: inactive; Granule exo inh: inactive; ATG4B inhibitor: inactive; NRP1-CendR mod: inactive; Myeloid diff MLP: active; ABCB6 inh 2: inactive

How did O=C1CCN(Cc2cccnc2)CCN1[C@H](CO)c1ccccc1 do in these assays?
Arrestin-AP2 inh: inactive; Granule exo inh: inactive; ATG4B inhibitor: inactive; NRP1-CendR mod: 22; Myeloid diff MLP: inactive; ABCB6 inh 2: inactive

What do the screens show for `CN(C)C1=NCC(CSC(=N)N)S1` (stereo unspecified)?
Arrestin-AP2 inh: inactive; Granule exo inh: inactive; ATG4B inhibitor: inactive; NRP1-CendR mod: inactive; Myeloid diff MLP: inactive; ABCB6 inh 2: inactive

How did CCC(=O)N(Cc1cc2cc(OC)ccc2[nH]c1=O)c1ccc(C)cc1 do in these assays?
Arrestin-AP2 inh: inactive; Granule exo inh: inactive; ATG4B inhibitor: inactive; NRP1-CendR mod: inactive; Myeloid diff MLP: inactive; ABCB6 inh 2: inactive

How did COc1cccc2cc(C(=O)Nc3ccccc3C(=O)N3CCOCC3)oc12 do in these assays?
Arrestin-AP2 inh: inactive; Granule exo inh: inactive; ATG4B inhibitor: inactive; NRP1-CendR mod: inactive; Myeloid diff MLP: inactive; ABCB6 inh 2: inactive

Results for CC(C)c1ccc(N(C)C(=O)Cc2c(C(=O)O)n(C)c3ccccc23)cc1 ?
Arrestin-AP2 inh: inactive; Granule exo inh: inactive; ATG4B inhibitor: inactive; NRP1-CendR mod: inactive; Myeloid diff MLP: active; ABCB6 inh 2: inactive

What do the screens show for `O=c1c(N=Nc2ccc(O)cc2)c(-c2ccccc2)[nH]n1-c1ccc([N+](=O)[O-])cc1`?
Arrestin-AP2 inh: inactive; Granule exo inh: inactive; ATG4B inhibitor: inactive; NRP1-CendR mod: inactive; Myeloid diff MLP: active; ABCB6 inh 2: inactive

Results for N#CC(=Cc1ccccn1)c1nc(-c2ccc(Cl)cc2)cs1 ?
Granule exo inh: inactive; NRP1-CendR mod: inactive; Myeloid diff MLP: active; ABCB6 inh 2: inactive

How did CCc1ccccc1NC(=O)C1C(c2ccccc2)C1(Cl)Cl (stereo unspecified) do in these assays?
Arrestin-AP2 inh: inactive; Granule exo inh: inactive; ATG4B inhibitor: inactive; NRP1-CendR mod: inactive; Myeloid diff MLP: inactive; ABCB6 inh 2: inactive

What do the screens show for `CSCCNC(=O)Nc1c(-c2c(Cl)cccc2Cl)noc1C`?
Arrestin-AP2 inh: inactive; Granule exo inh: inactive; ATG4B inhibitor: inactive; NRP1-CendR mod: inactive; Myeloid diff MLP: inactive; ABCB6 inh 2: inactive

How did COc1ccc(OC)c(S(=O)(=O)N2CCC(C(=O)NCc3ccccc3OC)CC2)c1 do in these assays?
Arrestin-AP2 inh: inactive; Granule exo inh: inactive; ATG4B inhibitor: inactive; NRP1-CendR mod: inactive; Myeloid diff MLP: inactive; ABCB6 inh 2: inactive

Results for CC(=O)c1ccc(S(=O)(=O)NCCOc2ccccc2)cc1 ?
Granule exo inh: inactive; NRP1-CendR mod: inactive; Myeloid diff MLP: inactive; ABCB6 inh 2: inactive

What do the screens show for `COc1cc(Cl)c(NC2=CC(=O)C(=O)c3ccccc32)c(OC)c1`?
Arrestin-AP2 inh: inactive; Granule exo inh: inactive; ATG4B inhibitor: inactive; NRP1-CendR mod: inactive; Myeloid diff MLP: active; ABCB6 inh 2: inactive

Results for O=C(c1ccc([N+](=O)[O-])s1)N1CCCc2ccccc21 ?
Arrestin-AP2 inh: inactive; Granule exo inh: inactive; ATG4B inhibitor: inactive; NRP1-CendR mod: inactive; Myeloid diff MLP: active; ABCB6 inh 2: inactive

How did O=C(CC1C(=O)NCCN1Cc1ccc(F)c(F)c1)NCCn1cccn1 (stereo unspecified) do in these assays?
Arrestin-AP2 inh: inactive; Granule exo inh: inactive; ATG4B inhibitor: inactive; NRP1-CendR mod: 28; Myeloid diff MLP: inactive; ABCB6 inh 2: inactive

How did Cc1ccc(/C=C(\NC(=O)c2ccccc2)C(=O)OCc2ccccc2)cc1 do in these assays?
Arrestin-AP2 inh: inactive; Granule exo inh: inactive; ATG4B inhibitor: inactive; NRP1-CendR mod: inactive; Myeloid diff MLP: inactive; ABCB6 inh 2: inactive

How did CCCCOc1ccc(C(=O)N/C(=C/C=C/c2ccccc2)C(=O)NCCCO)cc1 do in these assays?
Arrestin-AP2 inh: inactive; Granule exo inh: inactive; ATG4B inhibitor: inactive; NRP1-CendR mod: 22; Myeloid diff MLP: inactive; ABCB6 inh 2: inactive

How did O=C(COc1ccc(Cl)cc1)NCC(=O)N1CCC2(CC1)NCCc1[nH]cnc12 do in these assays?
Arrestin-AP2 inh: inactive; Granule exo inh: inactive; ATG4B inhibitor: inactive; NRP1-CendR mod: inactive; Myeloid diff MLP: inactive; ABCB6 inh 2: inactive

What do the screens show for `CC(=O)Nc1ccccc1C(F)(F)F`?
Arrestin-AP2 inh: inactive; Granule exo inh: inactive; ATG4B inhibitor: inactive; NRP1-CendR mod: inactive; Myeloid diff MLP: inactive; ABCB6 inh 2: inactive

How did NS(=O)(=O)c1ccc(CCNC(=O)CNC(=O)c2ccc(Br)o2)cc1 do in these assays?
Arrestin-AP2 inh: inactive; Granule exo inh: inactive; ATG4B inhibitor: inactive; NRP1-CendR mod: 19; Myeloid diff MLP: inactive; ABCB6 inh 2: inactive

Results for COc1cc(/C=C2/C(=O)NN(c3ccc(C)c(Cl)c3)C2=O)cc([N+](=O)[O-])c1O ?
Arrestin-AP2 inh: inactive; Granule exo inh: inactive; ATG4B inhibitor: inactive; NRP1-CendR mod: inactive; Myeloid diff MLP: active; ABCB6 inh 2: inactive

How did Cc1nn(-c2ccccc2)c(NC(=O)c2ccccc2)c1Br do in these assays?
Arrestin-AP2 inh: inactive; Granule exo inh: inactive; ATG4B inhibitor: inactive; NRP1-CendR mod: inactive; Myeloid diff MLP: inactive; ABCB6 inh 2: inactive

What do the screens show for `Cc1cc(C)nc(Nc2nc(C(N)Cc3ccccc3)cs2)n1` (stereo unspecified)?
Granule exo inh: inactive; NRP1-CendR mod: inactive; Myeloid diff MLP: inconclusive; ABCB6 inh 2: inactive
